Shown are actives, neighbours in structure and some others; about 2.3% of the full set was active somewhere.
SUMO1-SIM PPI – modulators of SUMO1 protein-protein interactions, primary screen, biochemical, uHTS. inhibition, % at 20 µM. actives 0.33% (n = 360,000). SUMO1 binding to a labelled peptide, TR-FRET, 1 h; in the data active = inhibition above about 37%
Scp1 inh – Scp-1 phosphatase inhibitors, primary screen, biochemical, colorimetric, uHTS | inhibition, % at 20 µM | Recombinant Scp1, phosphopeptide, malachite green phosphate absorbance | actives 0.88% (n = 340,000) | Carboxy-terminal domain RNA polymerase II polypeptide A small phosphatase 1 (Homo …;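 active = inhibition above about 50% at 20 µM, limit read from the data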;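 note: plate controls were DMSO wells with enzyme for no effect and wells lacking enzyme for full effect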
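Times: enzyme reaction 45 min at room temperature, colour 5 min, stabilisation 30 min. Material: SCP-1 catalytic fragment, aa 76-261. Medium: Acidic Tris acetate buffer with magnesium and detergent. Signal: colorimetric free-phosphate detection, absorbance 630 nm. Read-out basis: % inhibition of SCP-1 phosphate liberation. Reagent: Phosphorylated 17-residue peptide substrate.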
Rpn11 inh – Rpn11 (PSMD14) deubiquitinase inhibitors, primary screen, biochemical, fluorescence polarization, uHTS. inhibition, % at 20 µM. human 26S proteasome, Ub4-pepOG fluorescence polarization; 20S core pre-blocked with epoxomicin. actives 0.59% (n = 360,000). 26S proteasome non-ATPase regulatory subunit 14 (Homo sapiens), O00487;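 active = inhibition at 20 µM, scaled to each plate's controls, above about 33%, limit read from the data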
STEP block – STEP phosphatase inhibitors, primary screen, biochemical, fluorescence intensity, uHTS. actives 0.25% (n = 360,000). AID 588621, 2011. recombinant STEP, OMFP fluorogenic substrate. Tyrosine-protein phosphatase non-receptor type 5 (Homo sapiens), P54829. inhibition, % at 20 µM;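 active = inhibition at 20 µM, scaled per plate between control wells, above about 37%, limit read from the data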;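 note: 0% = DMSO with enzyme and substrate and 100% = substrate only without enzyme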
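System: STEP (striatal-enriched tyrosine phosphatase) enzyme, cell-free; medium: Bis-Tris pH 6.0 buffer with DTT, detergent; dosing: 20 µM, 1% DMSO; times: reaction 20 min, ambient temperature; detection: fluorescence, 480/540 nm; read-out basis: normalized % inhibition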
DNMT1 inh – human DNMT1 methyltransferase inhibitors, primary screen, biochemical, molecular beacon, fluorescence, HinP1I cleavage, uHTS. actives 0.83% (n = 360,000). AID 588458, 2011. inhibition (reported as % activation of signal), % at 10 µM. DNA (cytosine-5)-methyltransferase 1 (Homo sapiens), P26358; in the data active = inhibition above about 50%
LMPTP inh – LMPTP phosphatase inhibitors, primary screen, biochemical, fluorescence intensity, uHTS; recombinant LMPTP-A, OMFP fluorogenic substrate; inhibition, % at 20 µM; actives 0.22% (n = 360,000); AID 651560, 2012;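 active = compounds that cut the enzyme signal by at least half of the control window in the single-dose screen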;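 note: plate controls were DMSO wells with enzyme plus substrate for no effect and substrate without enzyme for full effect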
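test system = LMPTP-A | amount = 0.625 nM LMPTP-A final | reagent = fluorogenic phosphatase substrate OMFP at 400 µM final | incubation = 50 min at room temperature | benchmarks = no-enzyme low control, uninhibited high control | medium = Bis-Tris pH 6.0, DTT, detergent | signal = fluorescence intensity of OMFP turnover product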
* hit, by the source's call.

Screening COc1cc(/C=C2\SC(=O)N(c3cccc(Cl)c3)C2=O)cc([N+](=O)[O-])c1O returned SUMO1-SIM PPI 2.3, Scp1 inh 56.2*, Rpn11 inh -29.0, STEP block 97.6*, DNMT1 inh 70.5* and LMPTP inh 82.2*.
For Cc1ccc(/C=N/N=C2/NC(=O)C(CC(=O)Nc3ccccc3)S2)o1 (stereo unspecified) the results were SUMO1-SIM PPI -5.9, Scp1 inh 1.2, Rpn11 inh 2.7, STEP block -1.4, DNMT1 inh 4.5 and LMPTP inh 0.9.
For COc1cc(/C=C2/SC(=O)NC2=O)ccc1OCc1ccccc1 the results were SUMO1-SIM PPI 9.1, Scp1 inh 1.3, Rpn11 inh -5.9, STEP block -4.5, DNMT1 inh 5.8 and LMPTP inh -2.4.
Screening Cc1csc(N/N=C/c2ccc([N+](=O)[O-])cc2)n1 returned SUMO1-SIM PPI -27.1, Scp1 inh -8.6, Rpn11 inh 1.1, STEP block 0.8, DNMT1 inh -8.5 and LMPTP inh 2.1.
Screening CC1CCCN(CCCNC(=O)C2CC(=O)N(c3ccc(F)c(Cl)c3)C2)C1 (stereo unspecified) returned SUMO1-SIM PPI 41.9*, Scp1 inh -10.8, Rpn11 inh -1.3, STEP block -0.7, DNMT1 inh -2.9 and LMPTP inh -0.8.
For N#CC1=C2SCN(Cc3ccccc3)CN2C(=O)CC1c1cccs1 (stereo unspecified) the results were SUMO1-SIM PPI 2.6, Scp1 inh -1.2, Rpn11 inh 8.4, STEP block 48.3*, DNMT1 inh -2.6 and LMPTP inh 6.3.
`CCC(C)NC(=O)CC(NS(=O)(=O)c1ccc(NC(C)=O)cc1)C(C)C` (stereo unspecified) gave SUMO1-SIM PPI 2.0, Scp1 inh -2.9, Rpn11 inh -3.4, STEP block -1.3, DNMT1 inh 0.5 and LMPTP inh -1.7.
For COc1ccc(/C=C/C(=O)c2c(O)cc(C)oc2=O)c(OC)c1 the results were SUMO1-SIM PPI 1.9, Scp1 inh -10.9, Rpn11 inh 44.7*, STEP block 2.5, DNMT1 inh 3.3 and LMPTP inh 0.8.
COc1ccc(-n2nc3c(N4CCC(C(=O)NCc5ccco5)CC4)nnc(C)c3c2C)cc1 was read as SUMO1-SIM PPI 14.6, Scp1 inh 4.8, Rpn11 inh 8.6, STEP block 0.9, DNMT1 inh 2.0 and LMPTP inh 53.5*.
CCCCC(CC)CO (stereo unspecified) was read as SUMO1-SIM PPI 0.3, Scp1 inh 6.8, Rpn11 inh 1.2, STEP block 5.2, DNMT1 inh 0.0 and LMPTP inh 0.1.
Screening COC(=O)c1ccc(=O)c2nc3/c(=C/O)c(O)cc(=O)c3[nH]c12 returned SUMO1-SIM PPI 4.7, Scp1 inh 58.2*, Rpn11 inh 27.2, STEP block 100.0*, DNMT1 inh 107.5* and LMPTP inh 81.0*.
For O=C1C=CC(=O)c2c(O)c(N3CCN(CCO)CC3)c(Cl)c(O)c21 the results were SUMO1-SIM PPI 90.5*, Scp1 inh 73.1*, Rpn11 inh -81.6, STEP block 26.8, DNMT1 inh 102.8* and LMPTP inh 76.0*.
`Cn1c(-c2ccccc2)cccc1=O` gave SUMO1-SIM PPI 3.0, Scp1 inh -3.4, Rpn11 inh 2.6, STEP block -2.4, DNMT1 inh -0.9 and LMPTP inh -1.5.
For CCOc1ccc(NC(=S)NC(=O)/C=C/c2ccc(OC)c(OC)c2)c([N+](=O)[O-])c1 the results were SUMO1-SIM PPI -1.3, Scp1 inh -7.8, Rpn11 inh -0.9, STEP block 2.2, DNMT1 inh -10.6 and LMPTP inh 2.1.
COc1cccc(C2Nc3c(F)cc(Br)cc3C3C=CCC32)c1OC (stereo unspecified) was read as SUMO1-SIM PPI 8.1, Scp1 inh -10.5, Rpn11 inh -9.6, STEP block -2.3, DNMT1 inh -35.7 and LMPTP inh 2.8.
`O=C(NCC(c1ccco1)N1CCCC1)c1cccc(S(=O)(=O)N2CCOCC2)c1` (stereo unspecified) gave SUMO1-SIM PPI 4.1, Scp1 inh -3.6, Rpn11 inh -3.8, STEP block 0.3, DNMT1 inh 0.4 and LMPTP inh 0.0.
`CC[n+]1ccc2cc(OC)c(OC)cc2c1Cc1ccc(OC)c(OC)c1` gave SUMO1-SIM PPI -1.8, Scp1 inh 96.5*, Rpn11 inh -2.7, STEP block -2.5, DNMT1 inh -17.9 and LMPTP inh -0.9.
`N#C/C(=C\c1ccc(OCc2ccc(Cl)cc2)cc1)C(=O)Nc1cccc(C(=O)O)c1` gave SUMO1-SIM PPI 66.0*, Scp1 inh 14.4, Rpn11 inh 2.6, STEP block 57.7*, DNMT1 inh 61.6* and LMPTP inh 36.3.
Nc1nn2cc(-c3ccc(Br)cc3)nc2c2ccccc12 was read as SUMO1-SIM PPI 64.6*, Scp1 inh 0.2, Rpn11 inh 6.7, STEP block -4.4, DNMT1 inh -3.5 and LMPTP inh 3.2.
`CCOc1ccc(NC(=O)CSc2nc(C)c3c(c2C#N)CCCC3)cc1` gave SUMO1-SIM PPI -0.2, Scp1 inh -1.2, Rpn11 inh 3.1, STEP block 1.1, DNMT1 inh 5.0 and LMPTP inh -0.5.
Screening COc1cccc(CNc2nc(NCC3CC3)nc3ccsc23)c1OC returned SUMO1-SIM PPI 2.4, Rpn11 inh -5.2, STEP block -2.0, DNMT1 inh -4.9 and LMPTP inh 59.8*.
`CCc1noc(C)c1C(=O)N(C)CC(=O)Nc1ccc(F)c(F)c1F` gave SUMO1-SIM PPI 2.8, Scp1 inh -4.7, Rpn11 inh 2.9, STEP block -2.2, DNMT1 inh 0.0 and LMPTP inh 0.4.
`Cc1ccnc2nc(C(=O)OCC(=O)N(CC(C)C)C3CCS(=O)(=O)C3)nn12` (stereo unspecified) gave SUMO1-SIM PPI 0.6, Scp1 inh -1.4, Rpn11 inh 3.7, STEP block -0.8, DNMT1 inh 2.1 and LMPTP inh -1.1.
`CC(=O)Nc1ccc(-c2nc3cc(Cl)ccc3o2)cc1` gave SUMO1-SIM PPI 12.9, Scp1 inh 61.7*, Rpn11 inh 17.3, STEP block 4.2, DNMT1 inh -5.8 and LMPTP inh 19.1.

High-throughput results: PubChem, Sanford-Burnham Center for Chemical Genomics
